Measured values reported in ChEMBL document CHEMBL1828580, “Tertiary amides with a five-membered heteroaromatic ring as new probes for the translocator protein” (Eur J Med Chem, 2011).
The source made the active and inactive calls. The rule behind the calls is not given here.

Key:
[1] = biological target: Translocator protein (Rattus norvegicus, UniProt P16257); experiment: Displacement of [3H]PK11195 from TSPO receptor in rat kidney membranes; type: cell membranes, Membrane
[2] = Antiproliferative activity against human U87MG cells assessed as cell viability at 1000 times Ki after 24 hrs by MTS assay relative to untreated control; type: functional, U-87MG ATCC
Outline: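 U87MG cells grown in RPMI with 10% FBS, glutamine, antibiotics and non-essential amino acids at 37 °C. […] MTS colorimetric read-out, expressed as % of DMSO-treated control (100%). Triplicate wells, 3 experiments, mean ± SEM.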

[3] = species on record: Rattus norvegicus; experiment: Displacement of [3H]Ro15-1788 from CBR in rat cerebral cortex at 10 uM; type: tissue-based
Outline: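 Rat cerebral cortex membranes were washed free of endogenous GABA, then incubated with 0.4 nM [3H]Ro15-1788 for 90 min at 0 °C in 50 mM Tris-citrate pH 7.4. Compound was present at 10 μM and the result given as % inhibition of binding.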

[4] = system: U-87 MG; experiment: Induction of mitochondrial membrane depolarization in human U87MG cells assessed as increase in JC-1 monomer formation at 30 times Ki after 12 to 48 hrs by flow cytometric analysis; type: functional, cell-based; conditions: U-87MG ATCC
Outline: (§1)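 U87MG cells were exposed to compound at 30 times Ki, or to DMSO control, for 12, 24 or 48 h, with CCCP as positive control in each experiment. Collected cells were stained with JC-1 for 30 min at room temperature in the dark, then analysed by flow cytometry: aggregates in FL2, monomers in FL1, gated on forward/side scatter. Read-out was % of cells in the lower-right (depolarized) quadrant; three independent experiments.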

[5] = system: U-87 MG; experiment: Induction of mitochondrial membrane depolarization in human U87MG cells assessed as change in membrane potential at 30 times Ki after 48 hrs by flow cytometric analysis; type: functional, U-87MG ATCC; outline: as §1
[6] = system: U-87MG ATCC; experiment: Antiproliferative activity against human U87MG cells assessed as reduction in cell viability at 30 times Ki after 24 hrs by trypan blue exclusion assay
[7] = system: U-87MG ATCC; experiment: Antiproliferative activity against human U87MG cells assessed as reduction in cell viability at 30 times Ki after 48 hrs by trypan blue exclusion assay
[8] = system: U-87MG ATCC; experiment: Antiproliferative activity against human U87MG cells assessed as reduction in cell viability at 30 times Ki after 72 hrs by trypan blue exclusion assay
[9] = system: U-87MG ATCC; experiment: Antiproliferative activity against human U87MG cells assessed as reduction in cell viability at 150 times Ki after 24 hrs by trypan blue exclusion assay

Translocator protein, sequence (P16257 whole entry, looked up): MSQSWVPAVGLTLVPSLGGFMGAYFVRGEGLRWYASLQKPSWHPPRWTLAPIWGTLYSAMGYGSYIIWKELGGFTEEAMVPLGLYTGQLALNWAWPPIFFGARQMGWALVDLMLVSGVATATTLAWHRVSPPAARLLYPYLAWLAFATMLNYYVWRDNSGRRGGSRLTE

| Ki [1] [nM] | SMILES | further results |
| --- | --- | --- |
| 1630 | CCCN(CCC)C(=O)Cc1coc(-c2ccc(F)cc2)n1 |  |
| 4190 | CCCCCCN(CCCCCC)C(=O)c1nc(-c2ccccc2)no1 |  |
| 133 | CCCCCN(CCCCC)C(=O)Cc1nc(-c2ccccc2)no1 |  |
| > 10000 | CCCN(CCC)C(=O)c1cc(-c2ccc(Cl)cc2)on1 |  |
| 651 | CCCCN(CCCC)C(=O)c1cc(-c2ccccc2)no1 |  |
| 257 | CCCCCN(CCCCC)C(=O)Cc1cc(-c2ccccc2)no1 |  |
| 2700 | CCCCCCN(CCCCCC)C(=O)c1cc(-c2ccc(C)cc2)no1 |  |
| 942 | CCCN(CCC)C(=O)Cc1coc(-c2ccc(Cl)cc2)n1 |  |
| 382 | CCCCCN(CCCCC)C(=O)c1cc(-c2ccccc2)on1 |  |
| 152 | CCCCCN(CCCCC)C(=O)Cc1nc(-c2ccc(Cl)cc2)no1 |  |
| 613 | CCCCCN(CCCCC)C(=O)c1coc(-c2ccccc2)n1 |  |
| 45 | CCCCCN(CCCCC)C(=O)Cc1coc(-c2ccc(Cl)cc2)n1 | Activity [2]: 72.6% |
| 4600 | CCCCCCN(CCCCCC)C(=O)c1coc(-c2ccccc2)n1 |  |
| 11 | CCCCCN(CCCCC)C(=O)Cc1coc(-c2ccc(F)cc2)n1 | Activity [2]: 98% |
| 151 | CCCCCCN(CCCCCC)C(=O)Cc1coc(-c2ccccc2)n1 | inhibition [3]: < 25% |
| 157 | CCCCCCN(CCCCCC)C(=O)Cc1coc(-c2ccc(F)cc2)n1 |  |
| > 10000 | CCCN(CCC)C(=O)c1coc(-c2ccccc2)n1 |  |
| 489 | CCCCN(CCCC)C(=O)Cc1nc(-c2ccccc2)no1 |  |
| 177 | CCCCN(CCCC)C(=O)Cc1coc(-c2ccc(Cl)cc2)n1 |  |
| 88 | CCCCN(CCCC)C(=O)Cc1coc(-c2ccc(F)cc2)n1 |  |
| 3460 | CCCCN(CCCC)C(=O)c1coc(-c2ccccc2)n1 |  |
| 51 | CCCCCN(CCCCC)C(=O)Cc1cc(-c2ccccc2)on1 | Activity [2]: 24.8% |
| 914 | CCCCCN(CCCCC)C(=O)c1nc(-c2ccccc2)no1 |  |
| > 10000 | CCN(CC)C(=O)c1nc(-c2ccccc2)no1 |  |
| > 10000 | CCN(CC)C(=O)c1coc(-c2ccccc2)n1 |  |
| 5800 | CCCCCCN(CCCCCC)C(=O)c1cc(-c2ccccc2)on1 |  |
| 5490 | CCN(Cc1ccccc1)C(=O)c1coc(-c2ccccc2)n1 |  |
| 3200 | CCCCCCN(CCCCCC)C(=O)Cc1nc(-c2ccc(Cl)cc2)no1 |  |

The next lines start with the compound.

| SMILES | Ki [1] [nM] | further results |
| --- | --- | --- |
| CCCCN(CCCC)C(=O)Cc1coc(-c2ccc(C)cc2)n1 | 487 |  |
| CCCCN(CCCC)C(=O)C(=O)c1c(-c2ccc(Cl)cc2)[nH]c2ccc(Cl)cc12 |  | Activity [2]: 76% |
| CCCN(CCC)C(=O)c1nc(-c2ccccc2)no1 | > 10000 |  |
| CCCCCCN(CCCCCC)C(=O)Cc1coc(-c2ccc(Cl)cc2)n1 | 704 |  |
| CCCCN(C)C(=O)c1nc(-c2ccccc2)no1 | > 10000 |  |
| CCN(Cc1ccccc1)C(=O)c1nc(-c2ccccc2)no1 | 4870 |  |
| CCCCCCN(CCCCCC)C(=O)Cc1nc(-c2ccccc2)no1 | 1100 |  |
| CCCN(CCC)C(=O)Cc1nc(-c2ccc(Cl)cc2)no1 | 3400 |  |
| CCCCCCN(CCCCCC)C(=O)Cc1coc(-c2ccc(C)cc2)n1 | 877 |  |
| CCCCCCN(CCCCCC)C(=O)c1cc(-c2ccc(Cl)cc2)on1 | > 10000 |  |
| CCCCN(CCCC)C(=O)Cc1nc(-c2ccc(Cl)cc2)no1 | 267 |  |
| CCCN(CCC)C(=O)Cc1coc(-c2ccccc2)n1 | 1700 | inhibition [3]: < 25% |
| CCCCCN(CCCCC)C(=O)Cc1coc(-c2ccccc2)n1 | 32 | inhibition [3]: < 25%; Activity [2]: 9.3%; Activity [4]: Active; Activity [5]: 24%; Activity [6]: Active; Activity [7]: Active; Activity [8]: Active; Activity [9]: Active |
| CCCCN(CCCC)C(=O)c1cc(-c2ccccc2)on1 | 620 |  |
| CCCN(CCC)C(=O)Cc1coc(-c2ccc(C)cc2)n1 | 2200 |  |
| CCCCN(CCCC)C(=O)c1nc(-c2ccccc2)no1 | 772 |  |
| CCCCN(C)C(=O)c1coc(-c2ccccc2)n1 | > 10000 |  |
| CCCN(CCC)C(=O)c1cc(-c2ccccc2)no1 | > 10000 |  |
| CCCN(CCC)C(=O)Cc1nc(-c2ccccc2)no1 | 4340 |  |
| CCCCCCN(CCCCCC)C(=O)c1cc(-c2ccccc2)no1 | 7000 |  |
| CCCCCN(CCCCC)C(=O)c1cc(-c2ccccc2)no1 | 379 |  |
| CCCCN(CCCC)C(=O)Cc1coc(-c2ccccc2)n1 | 346 | inhibition [3]: < 25% |
| CCCCCN(CCCCC)C(=O)Cc1coc(-c2ccc(C)cc2)n1 | 68 | Activity [2]: 5.3% |
| CCCN(CCC)C(=O)c1cc(-c2ccccc2)on1 | > 10000 |  |
